One series has as its target Adenosine receptor A2a (Rattus norvegicus, UniProt P30543). Nature of the series: Displacement of [3H]NECA from adenosine A2A receptor in Sprague-Dawley rat striatal membranes after 1 hr by scintillation counting analysis. Further details: species or system Striatum, Membrane.
A further series has as its target T1, Adenosine receptor A1 (Rattus norvegicus, UniProt P25099).
T1 sequence (P25099 whole entry): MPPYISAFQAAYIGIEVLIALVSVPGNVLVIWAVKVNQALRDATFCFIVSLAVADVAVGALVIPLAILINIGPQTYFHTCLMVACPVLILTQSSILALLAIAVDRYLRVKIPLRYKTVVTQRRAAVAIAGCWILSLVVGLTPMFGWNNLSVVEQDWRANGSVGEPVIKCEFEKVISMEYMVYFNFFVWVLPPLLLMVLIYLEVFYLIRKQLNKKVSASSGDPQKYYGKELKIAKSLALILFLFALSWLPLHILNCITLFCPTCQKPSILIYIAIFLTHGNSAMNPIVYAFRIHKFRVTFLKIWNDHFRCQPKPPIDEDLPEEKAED
Nature of the series: Displacement of [3H]DPCPX from adenosine A1 receptor in Sprague-Dawley rat whole brain membranes after 1 hr by scintillation counting analysis. Further details: species or system Membrane. A digest of the protocol:
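Male rat whole-brain homogenate in 50 mM Tris (pH 7.7), ~5 mg original tissue per incubation, with 0.1 units adenosine deaminase and 0.1 nM [3H]DPCPX. Incubated 1 h, filtered on GF/B, counted by scintillation. IC50 from one-site competition, converted to Ki by Cheng-Prusoff. Duplicates, mean ± SEM.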

Series [1] is filed under the species Rattus norvegicus. Put plainly: Selectivity index, ratio of Ki for adenosine A2A receptor in Sprague-Dawley rat striatal membranes to Ki for adenosine A1 receptor in Sprague-Dawley rat whole brain membranes. A digest of the protocol:
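Ratio of two Ki values. A2A: rat striatal membranes (~10 mg tissue) in 50 mM Tris pH 7.7 with 10 mM MgCl2, 0.2 units adenosine deaminase, 50 nM CPA and 4 nM [3H]NECA. A1: whole-brain membranes with [3H]DPCPX 0.1 nM. Test compound 0–100 µM, 1 h incubation, filtration and scintillation counting. Non-specific binding with 100 µM CPA. Duplicate determinations.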

Series [2] is described as follows: Cytotoxicity against human HeLa cells assessed as cell viability at 1 uM after 24 hrs by MTT assay. As to conditions: read-out: Activity. It is filed as cell-based. A digest of the protocol: (§1)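 HeLa cells grown to confluence in DMEM with 10% FBS, penicillin/streptomycin and fungizone at 37 °C, 10% CO2. Seeded at 500 000 cells/well, then after 24 h switched to serum-free DMEM with test compound (DMSO stocks, filtered). Exposure lasted 24 h at 37 °C. Read-out was MTT 0.5%, 2 h in the dark, formazan dissolved in isopropanol, absorbance 560. Formic-acid lysis set 0% viability and untreated wells 100%. Triplicate, mean ± SD.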

A short description of series [3]: Cytotoxicity against human HeLa cells assessed as cell viability at 10 uM after 24 hrs by MTT assay. It is filed as cell-based. As to conditions: read-out: Activity. A digest of the protocol: as §1
Series [4] concerns Rattus norvegicus. Nature of the series: Reduction in haloperiodol induced catalepsy time in Sprague-Dawley rat at 1 to 2 mg/kg, ip dosed 30 mins after halperiodol challenge measured 60 mins after halperiodol challenge.
Series [5] relates to Rattus norvegicus. Put plainly: Reduction in haloperiodol induced catalepsy time in Sprague-Dawley rat at 0.1 to 2 mg/kg, ip dosed 30 mins after halperiodol challenge measured 60 mins after halperiodol challenge.

Calls of active or inactive are those of the source. The rule behind the calls is not given here.

Adenosine receptor A2a, sequence (P30543 whole entry): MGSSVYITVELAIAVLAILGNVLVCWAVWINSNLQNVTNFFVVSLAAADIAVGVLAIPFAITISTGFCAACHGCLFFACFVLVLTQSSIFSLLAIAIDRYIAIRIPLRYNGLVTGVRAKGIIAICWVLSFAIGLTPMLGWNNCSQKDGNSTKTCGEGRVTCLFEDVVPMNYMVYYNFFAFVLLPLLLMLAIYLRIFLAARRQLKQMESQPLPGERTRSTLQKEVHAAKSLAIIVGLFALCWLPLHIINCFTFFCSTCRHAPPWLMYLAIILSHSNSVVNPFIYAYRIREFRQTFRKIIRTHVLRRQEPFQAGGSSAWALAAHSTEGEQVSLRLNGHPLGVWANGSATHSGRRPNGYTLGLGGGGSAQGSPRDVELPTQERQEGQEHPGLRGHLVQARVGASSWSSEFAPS

For the compound `Nc1nc(-c2ccccc2)cc(-c2cccc(Cl)c2)n1`, the Ki at Adenosine receptor A2a is 948 nM; at Adenosine receptor A1, 22.8 nM. For the same compound, the Ratio Ki in the series listed under Rattus norvegicus [1] was 42.

`Cc1ccc(-c2cc(-c3ccc(Cl)cc3)nc(N)n2)o1`: the Ki on Adenosine receptor A2a was found to be 3320 nM; on Adenosine receptor A1 it was 434 nM. For the same compound, the Ratio Ki in the series filed under Rattus norvegicus [1] is 7.6.

Turning to `COc1cccc(-c2cc(-c3ccc(C)o3)nc(N)n2)c1`, the figures for the Ki at Adenosine receptor A2a and on Adenosine receptor A1 were 409 nM and 145 nM, respectively. For the same compound, in the series listed under Rattus norvegicus [1], the Ratio Ki was determined as 2.8.

Regarding `Nc1nc(-c2ccc(F)cc2)cc(-c2ccco2)n1`, the Ki was 257 nM on Adenosine receptor A2a and 158 nM at Adenosine receptor A1. Besides, in the series filed under Rattus norvegicus [1], the Ratio Ki stood at 1.6.

For `Nc1nc(-c2cccc(Cl)c2)cc(-c2ccco2)n1`, the Ki on Adenosine receptor A2a was 245 nM; on Adenosine receptor A1 it was 39.1 nM. For the same compound, the Ratio Ki in the series filed under Rattus norvegicus [1] stood at 6.3.

Turning to `COc1ccc(-c2cc(-c3ccc(C)o3)nc(N)n2)cc1OC`, the inhibition constant Ki at Adenosine receptor A2a was found to be 2780 nM; on Adenosine receptor A1 it was 650 nM. The Ratio Ki in the series listed under Rattus norvegicus [1] was 4.3.

For the compound `Cc1ccc(-c2cc(-c3cccc(C(=O)N4CCOCC4)c3)nc(N)n2)o1`, the Ki on Adenosine receptor A2a came to 29.3 nM; on Adenosine receptor A1 it was 52.1 nM. For the same compound, the Ratio Ki in the series filed under Rattus norvegicus [1] came out at 0.6. The viability at 24 h, 1 µM in series [2] was found to be 98.6%. The viability at 24 h, 10 µM in series [3] is 81.7%.

For the compound `COc1cccc(-c2cc(-c3ccco3)nc(N)n2)c1`, the values for the Ki on Adenosine receptor A2a and at Adenosine receptor A1 were 249 nM and 61.4 nM, respectively. Moreover, in the series filed under Rattus norvegicus [1], the Ratio Ki worked out at 4.1.

`Cc1ccc(-c2cc(-c3cccc(C(=O)N4CCN(C)CC4)c3)nc(N)n2)o1`: the Ki on Adenosine receptor A2a came out at 16.3 nM; at Adenosine receptor A1 it was 136 nM. Besides, in the series listed under Rattus norvegicus [1], the Ratio Ki stood at 0.1. Besides, the viability at 24 h, 1 µM in series [2] was found to be 107%. For the same compound, the viability at 24 h, 10 µM in series [3] was 76.8%. Besides, in the series on Rattus norvegicus [4], the result was Active.

Regarding `Cc1ccc(-c2cc(-c3cccc(C(=O)N4CCCCC4)c3)nc(N)n2)o1`, the Ki on Adenosine receptor A2a was 6.34 nM; at Adenosine receptor A1 it was 9.54 nM. For the same compound, the Ratio Ki in the series listed under Rattus norvegicus [1] came to 0.7. The viability at 24 h, 1 µM in series [2] came to 64.3%. Also, the viability at 24 h, 10 µM in series [3] was determined as 61.6%. Moreover, the outcome in the series with Rattus norvegicus [5] was Active.

`Cc1ccc(-c2cc(-c3cccc(C(=O)N4CCCC4)c3)nc(N)n2)o1`: the results for the inhibition constant (Ki) on Adenosine receptor A2a and at Adenosine receptor A1 were 58.2 nM and 36.8 nM, respectively. The Ratio Ki in the series filed under Rattus norvegicus [1] was 1.6. Also, the viability at 24 h, 1 µM in series [2] amounted to 101%. Besides, the viability at 24 h, 10 µM in series [3] turned out to be 67.9%.

Take `CCN1CCN(C(=O)c2cccc(-c3cc(-c4ccc(C)o4)nc(N)n3)c2)CC1`: the results for the Ki at Adenosine receptor A2a and at Adenosine receptor A1 were 30.9 nM and 37.5 nM, respectively. For the same compound, in the series listed under Rattus norvegicus [1], the Ratio Ki was 0.8. Also, in series [2], the viability at 24 h, 1 µM is 65.7%. The viability at 24 h, 10 µM in series [3] came to 60.1%.

Take `Cc1ccc(-c2cc(-c3cccc(Cl)c3)nc(N)n2)o1`: the Ki on Adenosine receptor A2a came out at 399 nM; at Adenosine receptor A1 it was 129 nM. The Ratio Ki in the series listed under Rattus norvegicus [1] worked out at 3.1.
